# BindingDB's records for doi:10.1016/j.bmc.2013.04.054 (Northwestern University, 2013)
# Target: Voltage-dependent L-type calcium channel subunit alpha-1C (Oryctolagus cuniculus, UniProt P15381)
# Assay: Antagonist activity at rabbit voltage-dependent L-type calcium channel Cav1.2alpha-1C expressed in HEK293 cells by FLIPR assay
# Summary of the method: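 HEK293 lines stably expressing rat CaV1.3α1D or rabbit CaV1.2α1C, with rat CaVβ3 and rat CaVα2δ-1 cDNAs used in construction. Calcium influx was read by Fluo-8 fluorescence on a FLIPR Tetra. […] The selectivity ratio is CaV1.3 IC50 over CaV1.2 IC50.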
# Voltage-dependent L-type calcium channel subunit alpha-1C, sequence (P15381 whole entry): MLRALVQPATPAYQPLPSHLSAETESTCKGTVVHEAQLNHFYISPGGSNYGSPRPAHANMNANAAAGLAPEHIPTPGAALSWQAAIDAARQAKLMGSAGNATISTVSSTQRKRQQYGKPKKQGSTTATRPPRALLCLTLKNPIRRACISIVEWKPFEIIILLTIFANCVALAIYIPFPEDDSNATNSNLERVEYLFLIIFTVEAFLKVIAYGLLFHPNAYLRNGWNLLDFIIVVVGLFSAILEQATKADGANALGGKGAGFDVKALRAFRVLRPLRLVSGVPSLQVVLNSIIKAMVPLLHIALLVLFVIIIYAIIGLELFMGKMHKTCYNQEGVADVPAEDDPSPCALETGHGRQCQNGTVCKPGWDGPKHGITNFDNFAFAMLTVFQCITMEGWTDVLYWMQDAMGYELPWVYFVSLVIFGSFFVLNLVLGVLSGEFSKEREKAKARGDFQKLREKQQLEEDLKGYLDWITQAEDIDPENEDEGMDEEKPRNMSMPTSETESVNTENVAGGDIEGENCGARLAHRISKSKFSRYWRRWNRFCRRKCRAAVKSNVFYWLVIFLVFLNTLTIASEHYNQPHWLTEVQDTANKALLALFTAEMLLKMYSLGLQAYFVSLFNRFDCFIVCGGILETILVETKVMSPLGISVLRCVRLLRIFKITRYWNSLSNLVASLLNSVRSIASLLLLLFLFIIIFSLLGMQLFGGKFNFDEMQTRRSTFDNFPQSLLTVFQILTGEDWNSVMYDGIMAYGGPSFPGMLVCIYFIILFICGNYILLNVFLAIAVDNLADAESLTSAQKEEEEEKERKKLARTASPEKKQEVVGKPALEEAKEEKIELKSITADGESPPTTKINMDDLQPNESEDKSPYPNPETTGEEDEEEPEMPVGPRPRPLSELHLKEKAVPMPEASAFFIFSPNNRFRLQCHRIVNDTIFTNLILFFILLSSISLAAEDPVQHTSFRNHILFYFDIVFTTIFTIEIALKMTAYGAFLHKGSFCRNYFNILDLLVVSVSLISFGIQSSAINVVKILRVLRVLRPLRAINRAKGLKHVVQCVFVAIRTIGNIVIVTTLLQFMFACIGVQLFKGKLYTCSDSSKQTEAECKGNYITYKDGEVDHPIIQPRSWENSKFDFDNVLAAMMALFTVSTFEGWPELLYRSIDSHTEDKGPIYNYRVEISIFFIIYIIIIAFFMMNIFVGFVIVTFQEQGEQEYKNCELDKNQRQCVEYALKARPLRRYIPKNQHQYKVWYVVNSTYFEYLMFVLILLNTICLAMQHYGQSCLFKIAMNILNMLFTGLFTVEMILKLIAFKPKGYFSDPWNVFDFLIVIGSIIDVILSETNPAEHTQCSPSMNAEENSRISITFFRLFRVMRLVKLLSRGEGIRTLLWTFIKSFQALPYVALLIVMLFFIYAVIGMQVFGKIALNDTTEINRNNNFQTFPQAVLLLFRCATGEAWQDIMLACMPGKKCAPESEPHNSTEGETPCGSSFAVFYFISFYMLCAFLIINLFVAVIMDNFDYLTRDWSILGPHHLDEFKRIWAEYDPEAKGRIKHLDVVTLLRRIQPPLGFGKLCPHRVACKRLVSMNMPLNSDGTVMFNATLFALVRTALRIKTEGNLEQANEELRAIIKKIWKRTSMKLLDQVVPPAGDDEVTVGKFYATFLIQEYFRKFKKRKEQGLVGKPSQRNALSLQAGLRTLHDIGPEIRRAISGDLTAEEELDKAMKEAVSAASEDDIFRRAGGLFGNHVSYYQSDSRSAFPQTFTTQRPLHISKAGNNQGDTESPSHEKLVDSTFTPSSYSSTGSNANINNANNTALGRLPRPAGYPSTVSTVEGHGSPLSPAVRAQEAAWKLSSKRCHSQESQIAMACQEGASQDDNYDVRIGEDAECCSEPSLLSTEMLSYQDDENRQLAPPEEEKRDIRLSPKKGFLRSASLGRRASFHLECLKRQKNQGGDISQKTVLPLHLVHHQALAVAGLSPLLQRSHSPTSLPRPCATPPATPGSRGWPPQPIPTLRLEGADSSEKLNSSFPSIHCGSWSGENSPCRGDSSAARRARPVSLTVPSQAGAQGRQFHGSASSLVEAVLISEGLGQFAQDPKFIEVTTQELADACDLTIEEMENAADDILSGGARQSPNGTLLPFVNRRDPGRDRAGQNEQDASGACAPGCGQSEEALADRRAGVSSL
row,Structure (SMILES),IC50
1,COC(=O)N1C(=O)N=C(C)C(C(=O)OC(C)C)[C@@H]1c1cccc([N+](=O)[O-])c1 (some centres not stated),2480 nM
2,COC(=O)C1C(C)=NC(=O)N(C(=O)OC(C)C)C1c1cccc([N+](=O)[O-])c1 (configuration not stated),2480 nM
